Test results taken from ChEMBL document CHEMBL1938246, “Eudesmane-type sesquiterpene lactones inhibit multiple steps in the NF-κB signaling pathway induced by inflammatory cytokines” (Bioorg Med Chem Lett, 2012).
Active and inactive are the calls of the source. The rule behind the calls is not given here.

Tests used:
[1] = (§1) Inhibition of NFkappaB-mediated ICAM1 expression in IL1alpha-stimulated human A549 cells treated 1 hr before IL1alpha challenge measured after 6 hrs by ELISA; type: cell-based
Method in brief: (§2)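 A549 cells preincubated 1 h with serial dilutions of compound, then stimulated with IL-1α (0.25 ng/mL) or TNF-α (2.5 ng/mL) for 6 h with compound still present. Cell-surface ICAM-1 (%) by cell ELISA on triplicate cultures. IC50 (µM) is the mean of at least three independent experiments.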

[2] = system: A549; experiment: as §1; type: cell-based; method in brief: as §2
[3] = Selectivity ratio of IC50 for human A549 cells to IC50 for NFkappaB-mediated ICAM1 expression in human A549 cells; type: ADME, cell-based; conditions: read-out: Ratio IC50
[4] = system: A549; experiment: Inhibition of NFkappaB-mediated ICAM1 protein expression in TNFalpha-stimulated human A549 cells preincubated for 1 hr prior TNFalpha challenge measured after 6 hrs by Western blot analysis; type: cell-based
[5] = (§3) Inhibition of NFkappaB-mediated ICAM1 expression in TNFalpha-stimulated human A549 cells treated 1 hr before TNFalpha challenge measured after 6 hrs by ELISA; type: cell-based; method in brief: as §2
[6] = system: A549; experiment: as §3; type: cell-based; method in brief: as §2
[7] = system: A549; experiment: Inhibition of TNF-alpha-induced IkappaBalpha degradation in human A549 cells at 100 uM incubated for 1 hr prior TNFalpha challenge measured after 15 mins by Western blot analysis; type: functional, cell-based
Method in brief: (§4)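 A549 cells preincubated 1 h with compound at the stated concentrations, then given IL-1α (0.25 ng/mL) or TNF-α (2.5 ng/mL). IκBα degradation then monitored.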

[8] = system: A549; experiment: Inhibition of NFkappaB-mediated ICAM1 protein expression in IL1alpha-stimulated human A549 cells preincubated for 1 hr prior IL1alpha challenge measured after 6 hrs by Western blot analysis; type: cell-based
[9] = system: A549; experiment: Cytotoxicity against human A549 cells after 24 hrs by MTT assay; type: cell-based; conditions: a549, 24 h
Method in brief: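 A549 cells exposed to serial dilutions of compound for 24 h. Viability (%) by MTT assay on triplicate cultures. IC50 (µM) is the mean of four independent experiments.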

[10] = target: Transcription factor p65 (Homo sapiens) (UniProt Q04206); experiment: Inhibition of NF-kappaB p65 nuclear translocation in IL1alpha-stimulated human A549 cells at 30 to 100 uM incubated for 1 hr prior IL1alpha challenge measured after 30 mins by Western blot analysis; type: cell-based
Transcription factor p65 (Homo sapiens), sequence (Q04206 whole entry): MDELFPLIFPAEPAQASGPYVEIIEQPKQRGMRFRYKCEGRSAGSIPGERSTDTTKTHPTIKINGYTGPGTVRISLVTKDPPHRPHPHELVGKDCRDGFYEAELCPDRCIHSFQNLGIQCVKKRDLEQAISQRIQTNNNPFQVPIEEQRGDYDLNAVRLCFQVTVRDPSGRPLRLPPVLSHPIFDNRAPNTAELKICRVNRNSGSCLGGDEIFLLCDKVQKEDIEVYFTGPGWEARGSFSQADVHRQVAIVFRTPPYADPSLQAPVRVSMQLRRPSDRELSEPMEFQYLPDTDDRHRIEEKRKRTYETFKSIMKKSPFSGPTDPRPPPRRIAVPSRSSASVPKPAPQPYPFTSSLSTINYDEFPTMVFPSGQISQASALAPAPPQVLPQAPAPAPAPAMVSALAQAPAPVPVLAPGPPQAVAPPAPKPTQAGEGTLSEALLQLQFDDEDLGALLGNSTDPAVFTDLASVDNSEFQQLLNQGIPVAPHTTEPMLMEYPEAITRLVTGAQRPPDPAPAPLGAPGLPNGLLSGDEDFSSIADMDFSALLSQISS
Method in brief: (§5)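 A549 cells pretreated 1 h with compound at the stated concentrations, then stimulated 30 min with IL-1α (0.25 ng/mL) or TNF-α. p65 and p50 subunits then assessed for movement from cytoplasm to nucleus.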

[11] = system: A549; experiment: Inhibition of IL1alpha-induced IkappaBalpha degradation in human A549 cells at 100 uM incubated for 1 hr prior IL1alpha challenge measured after 15 mins by Western blot analysis; type: functional, cell-based; method in brief: as §4
[12] = system: A549; experiment: Inhibition of NF-kappaB p50 nuclear translocation in IL1alpha-stimulated human A549 cells at 30 to 100 uM incubated for 1 hr prior IL1alpha challenge measured after 30 mins by Western blot analysis; type: cell-based; method in brief: as §5
[13] = system: A549; experiment: Inhibition of NF-kappaB p50 nuclear translocation in TNFalpha-stimulated human A549 cells at 30 to 100 uM incubated for 1 hr prior TNFalpha challenge measured after 30 mins by Western blot analysis; type: cell-based; method in brief: as §5
[14] = target: Transcription factor p65 (Homo sapiens) (UniProt Q04206); experiment: Inhibition of NF-kappaB p65 nuclear translocation in TNFalpha-stimulated human A549 cells at 30 to 100 uM incubated for 1 hr prior TNFalpha challenge measured after 30 mins by Western blot analysis; type: cell-based; method in brief: as §5
[15] = target: T1, NF-kappa-B inhibitor alpha (Homo sapiens) (UniProt P25963); experiment: Inhibition of IL1alpha-induced IkappaBalpha phosphorylation in human A549 cells at 100 uM incubated for 1 hr prior IL1alpha challenge measured after 15 mins by Western blot analysis in the presence of proteasome inhibitor MG-132; type: cell-based
T1 sequence (whole entry): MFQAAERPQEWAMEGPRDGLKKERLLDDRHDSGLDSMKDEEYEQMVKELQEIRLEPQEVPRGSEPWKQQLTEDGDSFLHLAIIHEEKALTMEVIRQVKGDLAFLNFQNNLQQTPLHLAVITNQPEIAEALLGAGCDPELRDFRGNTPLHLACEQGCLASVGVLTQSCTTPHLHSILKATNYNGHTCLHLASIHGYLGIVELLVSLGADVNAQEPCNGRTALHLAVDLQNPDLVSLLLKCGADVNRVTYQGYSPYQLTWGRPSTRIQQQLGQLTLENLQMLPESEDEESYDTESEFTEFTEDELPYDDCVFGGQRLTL
Method in brief: (§6)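 A549 cells preincubated 1 h with or without the proteasome inhibitor MG-132 (20 µM) or with compound at various concentrations. Then stimulated 15 min with IL-1α (0.25 ng/mL) or TNF-α (2.5 ng/mL), or left unstimulated, with compound present. IκBα phosphorylation then examined.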

[16] = target: T1, NF-kappa-B inhibitor alpha (Homo sapiens); experiment: Inhibition of TNF-alpha-induced IkappaBalpha phosphorylation in human A549 cells at 100 uM incubated for 1 hr prior TNFalpha challenge measured after 15 mins by Western blot analysis in the presence of proteasome inhibitor MG-132; type: cell-based; method in brief: as §6
[17] = system: A549; experiment: Cytotoxicity against human A549 cells at 100 uM up to 7 hrs by MTT assay; type: cell-based; conditions: a549, 7 h
[18] = target: T1, NF-kappa-B inhibitor alpha (Homo sapiens); experiment: Inhibition of TNF-alpha-induced IkappaBalpha phosphorylation in human A549 cells at 10 to 100 uM incubated for 1 hr prior to TNFalpha challenge measured after 15 mins by Western blot analysis in the presence of proteasome inhibitor MG-132; type: cell-based; method in brief: as §6
[19] = system: A549; experiment: Cytotoxicity against human A549 cells at 100 uM up to 7 hrs by crystal violet staining; type: cell-based; conditions: a549, 7 h
[20] = system: A549; experiment: Cytotoxicity against human A549 cells at 100 to 320 uM after 24 hrs by MTT assay; type: cell-based; conditions: a549, 24 h
[21] = target: T1, NF-kappa-B inhibitor alpha (Homo sapiens); experiment: Inhibition of IL1alpha-induced IkappaBalpha phosphorylation in human A549 cells at 10 to 100 uM incubated for 1 hr prior to IL1alpha challenge measured after 15 mins by Western blot analysis in the presence of proteasome inhibitor MG-132; type: cell-based; method in brief: as §6
[22] = system: A549; experiment: Inhibition of NF-kappaB p50 nuclear translocation in IL1alpha-stimulated human A549 cells at 100 uM incubated for 1 hr prior IL1alpha challenge measured after 30 mins by Western blot analysis; type: cell-based; method in brief: as §5
[23] = system: A549; experiment: Inhibition of NF-kappaB p50 nuclear translocation in TNFalpha-stimulated human A549 cells at 100 uM incubated for 1 hr prior TNFalpha challenge measured after 30 mins by Western blot analysis; type: cell-based; method in brief: as §5
[24] = target: Transcription factor p65 (Homo sapiens) (UniProt Q04206); experiment: Inhibition of NF-kappaB p65 nuclear translocation in TNFalpha-stimulated human A549 cells at 100 uM incubated for 1 hr prior TNFalpha challenge measured after 30 mins by Western blot analysis; type: cell-based; method in brief: as §5
[25] = target: Transcription factor p65 (Homo sapiens) (UniProt Q04206); experiment: Inhibition of NF-kappaB p65 nuclear translocation in IL1alpha-stimulated human A549 cells at 100 uM incubated for 1 hr prior IL1alpha challenge measured after 30 mins by Western blot analysis; type: cell-based; method in brief: as §5

Structure (SMILES)	IC50 [1] [µM]	inhibition [2]	selectivity ratio [3]	inhibition [4]	IC50 [5] [µM]	inhibition [6]	inhibition [7]	inhibition [8]	IC50 [9] [µM]	inhibition [10]	inhibition [11]	inhibition [12]	inhibition [13]	inhibition [14]	inhibition [15]	inhibition [16]	also measured
C=C1C(=O)O[C@@H]2[C@H]3[C@H](C)C(=O)C=C[C@]3(C)CC[C@@H]12	10	Dose-dependent effect	10	Dose-dependent effect	4.3	Dose-dependent effect	Active	Dose-dependent effect	120	Active	Active	Active	Active	Active	Active	Active	–
C=C1C(=O)O[C@@H]2[C@H]3[C@H](C)C(=O)CC[C@]3(C)CC[C@@H]12	6.2	Dose-dependent effect	10	Dose-dependent effect	4.3	Dose-dependent effect	Active	Dose-dependent effect	110	Active	Active	Active	Active	Active	Active	Active	–
C[C@@H]1C(=O)O[C@H]2[C@H]1CC[C@@]1(C)C[C@@H](Br)C(=O)[C@@H](C)[C@H]21	10	Dose-dependent effect	–	Dose-dependent effect	4.6	Dose-dependent effect	inactive	Dose-dependent effect	> 320	Active	Active	Active	Active	Active	–	–	Activity [17]: Non-toxic; inhibition [18]: Active; Activity [19]: Non-toxic; Activity [20]: Toxic; inhibition [21]: Active
C[C@@H]1C(=O)O[C@H]2[C@H]1CC[C@@]1(C)CCC(=O)[C@@H](C)[C@H]21	> 320	inactive	–	–	> 320	inactive	–	–	> 320	–	–	–	–	–	–	–	–
C[C@@H]1C(=O)O[C@H]2[C@H]1CC[C@@]1(C)C=CC(=O)[C@@H](C)[C@H]21	52	Dose-dependent effect	–	Dose-dependent effect	34	Dose-dependent effect	–	Dose-dependent effect	> 320	–	–	–	–	–	–	–	inhibition [22]: Active; inhibition [23]: Active; Activity [20]: Toxic; inhibition [24]: Active; inhibition [25]: Active
C=C1C(=O)O[C@@H]2[C@H]3[C@H](C)C(=O)[C@H](Br)C[C@]3(C)CC[C@@H]12	3.4	Dose-dependent effect	10	Dose-dependent effect	2.8	Dose-dependent effect	Active	Dose-dependent effect	88	Active	Active	Active	Active	Active	Active	Active	–
C[C@H]1[C@@H]2[C@H]3OC(=O)[C@@H](C)[C@@H]3CC[C@@]2(C)C=C[C@@H]1O	> 320	inactive	–	–	> 320	inactive	–	–	> 320	–	–	–	–	–	–	–	–
C=C1C(=O)O[C@@H]2[C@H]3[C@H](C)[C@@H](O)C=C[C@]3(C)CC[C@@H]12	23	Dose-dependent effect	10	Dose-dependent effect	6.1	Dose-dependent effect	inactive	Dose-dependent effect	140	Active	inactive	Active	Active	Active	inactive	inactive	–
